From ChEMBL document CHEMBL4304756, “Second-Generation Tryptamine Derivatives Potently Sensitize Colistin Resistant Bacteria to Colistin” (ACS Med Chem Lett, 2019)
Activity calls are given as the source filed them. The rule behind the calls is not given here.

What was measured:
Klebsiella pneumoniae [1] = assay: Potentiation of colistin-induced antibacterial activity against Klebsiella pneumoniae 2210291 assessed as colistin MIC at 50 uM incubated for 16 hrs by broth microdilution method (reference value: 1 ug/ml); type: functional; conditions: Klebsiella pneumoniae, 2210291, 16 h
Klebsiella pneumoniae [2] = assay: Potentiation of colistin-induced antibacterial activity against Klebsiella pneumoniae 2210291 harbouring mcr-1 gene assessed as colistin MIC at 50 uM incubated for 16 hrs by broth microdilution method (reference value: 16 ug/ml); type: functional; conditions: Klebsiella pneumoniae, 2210291, 16 h
Escherichia coli [3] = assay: Potentiation of colistin-induced antibacterial activity against Escherichia coli YD626 harbouring mcr-1 gene assessed as colistin MIC at 50 uM incubated for 16 hrs by broth microdilution method (reference value: 8 ug/ml); type: functional; conditions: YD626, 16 h
Escherichia coli [4] = assay: Potentiation of colistin-induced antibacterial activity against Escherichia coli YD626 assessed as colistin MIC at 50 uM incubated for 16 hrs by broth microdilution method (reference value: 1 ug/ml); type: functional; conditions: YD626, 16 h
Acinetobacter baumannii [5] = assay: Potentiation of colistin-induced antibacterial activity against Acinetobacter baumannii 17978 harbouring mcr-1 gene assessed as colistin MIC at 50 uM incubated for 16 hrs by broth microdilution method (reference value: 16 ug/ml); type: functional; conditions: Acinetobacter baumannii, 17978, 16 h
Acinetobacter baumannii [6] = assay: Potentiation of colistin-induced antibacterial activity against Acinetobacter baumannii 17978 assessed as colistin MIC at 50 uM incubated for 16 hrs by broth microdilution method (reference value: 2 ug/ml); type: functional; conditions: Acinetobacter baumannii, 17978, 16 h
[7] = Cytotoxicity against mouse 4T1 cells assessed as reduction in cell viability incubated for 18 hrs by MTT assay; type: cell-based
Procedure, shortened: (§1)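 4T1 mouse mammary tumor cells exposed to compound for 18 h, alone or together with colistin at 1 μg/mL. Medium then aspirated and replaced with 0.5 mg/mL MTT in culture medium for colorimetric viability read-out. CT50 taken as the concentration giving 50% cell viability.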

[8] = Cytotoxicity against mouse 4T1 cells assessed as reduction in cell viability in presence of 1 ug/ml colistin incubated for 18 hrs by MTT assay; type: cell-based; procedure, shortened: as §1
Escherichia coli [9] = assay: Potentiation of colistin-induced antibacterial activity against Escherichia coli YD626 harbouring mcr-1 gene assessed as reduction in colistin MIC at 15 uM incubated for 16 hrs by broth microdilution method; type: functional, organism-based
Procedure, shortened: (§2)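 For the dose-response, colistin MIC was measured against mcr-1 plasmid-bearing E. coli, K. pneumoniae and A. baumannii while the adjuvant concentration was lowered stepwise (30, 15 μM, down to 5 μM). The aim was to find where the MIC rose above the 2 μg/mL CLSI susceptibility breakpoint.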

Acinetobacter baumannii [10] = assay: Potentiation of colistin-induced antibacterial activity against Acinetobacter baumannii 17978 harbouring mcr-1 gene assessed as reduction in colistin MIC at 15 uM incubated for 16 hrs by broth microdilution method; type: functional, organism-based; procedure, shortened: as §2
Klebsiella pneumoniae [11] = assay: Potentiation of colistin-induced antibacterial activity against Klebsiella pneumoniae 2210291 harbouring mcr-1 gene assessed as reduction in colistin MIC at 15 uM incubated for 16 hrs by broth microdilution method; type: functional, organism-based; procedure, shortened: as §2

SMILES	MIC (Klebsiella pneumoniae [1]) [µg/mL]	MIC (Klebsiella pneumoniae [2]) [µg/mL]	MIC (Escherichia coli [3]) [µg/mL]	MIC (Escherichia coli [4]) [µg/mL]	MIC (Acinetobacter baumannii [5]) [µg/mL]	MIC (Acinetobacter baumannii [6]) [µg/mL]	CC50 at 18 h [7] [µM]	CC50 at 18 h [8] [µM]	Activity (Escherichia coli [9])	Activity (Acinetobacter baumannii [10])	Activity (Klebsiella pneumoniae [11])
O=C(Nc1cc(C(F)(F)F)cc(C(F)(F)F)c1)Nc1ccc2[nH]ccc2c1	0.5	8	4	0.5	8	1	–	–	–	–	–
O=C(NCCc1c[nH]c2ccccc12)c1cc(Br)cc(Br)c1	0.5	4	4	0.25	4	1	–	–	–	–	–
CCCCc1ccc(NC(=O)NCCc2c[nH]c3ccccc23)cc1	1	16	8	1	16	2	–	–	–	–	–
CCCCc1ccc(NC(=O)NCc2c[nH]c3ccccc23)cc1	0.5	16	8	1	16	2	–	–	–	–	–
O=C(NCc1c[nH]c2ccccc12)Nc1cc(C(F)(F)F)cc(C(F)(F)F)c1	0.125	1	1	0.0313	1	0.125	–	–	–	–	–
O=C(Nc1cc(Br)cc(Br)c1)Nc1ccc2[nH]ccc2c1	1	16	8	1	16	1	–	–	–	–	–
CCCCc1ccc(NC(=O)Nc2ccc3[nH]ccc3c2)cc1	0.5	16	8	0.5	16	1	–	–	–	–	–
O=C(NCCc1c[nH]c2ccccc12)c1ccc(Cl)c(Cl)c1	0.5	2	2	0.5	2	1	–	–	–	–	–
O=C(NCCc1c[nH]c2ccccc12)c1cc(C(F)(F)F)cc(C(F)(F)F)c1	0.25	16	4	0.0625	8	0.25	–	–	–	–	–
CC(C)n1cc(-c2cccc(NC(=O)Nc3cc(Cl)c(Br)c(Cl)c3)c2)nc1N	–	–	–	–	–	–	23.2	15.6	–	–	–
O=C(NCCc1c[nH]c2ccc(Br)cc12)c1cc(C(F)(F)F)cc(C(F)(F)F)c1	0.25	8	4	0.0625	8	0.5	–	–	–	–	–
O=C(Nc1cc(Br)cc(Br)c1)Nc1ccc2cc[nH]c2c1	1	16	8	1	16	2	–	–	–	–	–
O=C(NCCc1c[nH]c2ccc(Br)cc12)Nc1cc(C(F)(F)F)cc(C(F)(F)F)c1	0.5	2	4	0.0313	2	0.25	–	–	–	–	–
O=C(Nc1cc(Cl)c(Br)c(Cl)c1)Nc1ccc2[nH]ccc2c1	1	16	8	0.5	8	1	–	–	–	–	–
O=C(NCc1c[nH]c2ccccc12)Nc1cc(Cl)c(Br)c(Cl)c1	0.5	8	8	0.25	8	1	–	–	–	–	–
CCCCc1ccc(NC(=O)Nc2ccc3cc[nH]c3c2)cc1	1	16	8	0.5	8	2	–	–	–	–	–
O=C(NCc1c[nH]c2ccccc12)Nc1cc(Br)cc(Br)c1	0.5	16	4	0.25	8	1	–	–	–	–	–
O=C(NCc1c[nH]c2ccccc12)Nc1ccc(Cl)c(Cl)c1	0.5	16	4	0.5	16	2	–	–	–	–	–
O=C(Nc1ccc(Cl)c(Cl)c1)Nc1ccc2[nH]ccc2c1	1	16	8	0.5	16	2	–	–	–	–	–
O=C(NCCc1c[nH]c2ccccc12)Nc1cc(Cl)c(Br)c(Cl)c1	0.5	1	1	0.125	1	0.5	–	–	Active	Active	Active
O=C(NCCc1c[nH]c2ccccc12)Nc1cc(C(F)(F)F)cc(C(F)(F)F)c1	0.25	1	1	0.0313	0.5	0.125	60.5	61.8	Active	Active	Active
O=C(Nc1cc(C(F)(F)F)cc(C(F)(F)F)c1)Nc1ccc2cc[nH]c2c1	1	16	4	0.5	8	1	–	–	–	–	–
O=C(Nc1ccc(Cl)c(Cl)c1)Nc1ccc2cc[nH]c2c1	1	16	8	1	16	2	–	–	–	–	–
O=C(NCCc1c[nH]c2ccccc12)Nc1ccc(Cl)c(Cl)c1	0.25	0.5	1	0.125	0.5	0.5	117	105	–	–	–
CCCCc1ccc(C(=O)NCCc2c[nH]c3ccc(Br)cc23)cc1	0.25	4	4	0.125	4	0.5	–	–	–	–	–
O=C(NCCc1c[nH]c2ccc(Br)cc12)c1cc(Br)cc(Br)c1	0.5	4	4	0.5	4	1	–	–	–	–	–
O=C(NCCc1c[nH]c2ccc(Br)cc12)Nc1cc(Br)cc(Br)c1	0.5	2	2	0.25	2	0.5	–	–	–	–	–
CCCCc1ccc(C(=O)NCCc2c[nH]c3ccccc23)cc1	0.125	8	4	0.0625	4	0.25	–	–	–	–	–
O=C(Nc1cc(Cl)c(Br)c(Cl)c1)Nc1ccc2cc[nH]c2c1	1	16	8	1	16	2	–	–	–	–	–
O=C(NCCc1c[nH]c2ccc(Br)cc12)c1ccc(Cl)c(Cl)c1	0.5	1	2	0.25	1	0.5	–	–	–	–	–
